From ChEMBL document CHEMBL1131450, “Synthesis and antitumor evaluation of 2,5-disubstituted-indazolo[4, 3-gh]isoquinolin-6(2H)-ones (9-aza-anthrapyrazoles)” (J Med Chem, 1998) come the findings set out here.

Values after ≈ are worked out from the molar mass of the structure shown.

For test [1], the system named is MX1. Kind of test: In vivo antitumor activity was measured on MX-1 human mammary carcinoma cells. TWI%=tumor weight inhibition. Optimal dose 24 mg/kg/day. The test is classed as functional.
Another test relates to LoVo/Dx (Homo sapiens). Kind of test: cells.
Test [2] relates to P388. The class given is functional, Mus musculus.
Test [3] has as its system LoVo. Kind of test: In vitro cytotoxicity on human colon adenocarcinoma (LoVo ) tumor cell line. The test is classed as functional, cell-based.
Test [4] deals with LoVo. Kind of test: Resistance index measured as the ratio of IC50 of LoVo/Dx cell line to that of LoVo cell line. The test is classed as functional, Homo sapiens.
Test [5] relates to P388. Kind of test: In vivo antitumor activity was measured on systemic P388 murine leukemia cells. Maximum tested dose 40 mg/kg/day. The class given is functional, Mus musculus. In a few lines:
(§1)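 CD2F1 male mice given 10⁶ P388 leukemia cells iv (day 0); drug given iv on days 1, 4 and 7. Survival expressed as T/C% = median survival time of treated / median survival of controls × 100, reported at optimal dose (mg/kg/day) or maximum tested dose.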

The test system of test [6] is MX1. Kind of test: In vivo antitumor activity was measured on MX-1 human mammary carcinoma cells. TWI%=tumor weight inhibition. Maximum tested dose 90 mg/kg/day. The class given is functional.
The test system of test [7] is MX1. Kind of test: In vivo antitumor activity was measured on MX-1 human mammary carcinoma cells. TWI%=tumor weight inhibition. Optimal dose 9 mg/kg/day. The test is classed as functional.
The test system of test [8] is P388. Kind of test: In vivo antitumor activity was measured on systemic P388 murine leukemia cells. Optimal dose 4 mg/kg/day. The class given is functional, Mus musculus. In a few lines:
as §1

In test [9] the test system is MX1. Kind of test: In vivo antitumor activity was measured on MX-1 human mammary carcinoma cells. TWI%=tumor weight inhibition. Optimal dose 1.3 mg/kg/day. The test is classed as functional.
For test [10], the system named is P388. Kind of test: In vivo antitumor activity was measured on systemic P388 murine leukemia cells. Optimal dose 13 mg/kg/day. The test is classed as functional, Mus musculus. The method, boiled down: as §1
Test [11] concerns P388. Kind of test: In vivo antitumor activity was measured on systemic P388 murine leukemia cells. Toxic deaths observed at dose 18 mg/kg/day. The test is classed as functional, Mus musculus.
The subject of test [12] is MX1. Kind of test: In vivo antitumor activity was measured on MX-1 human mammary carcinoma cells. TWI%=tumor weight inhibition. Optimal dose 8 mg/kg/day. The class given is functional.
In test [13] the test system is P388. Kind of test: In vivo antitumor activity was measured on systemic P388 murine leukemia cells. Optimal dose 24 mg/kg/day. The class given is functional, Mus musculus. The method, boiled down:
as §1

For test [14], the system named is MX1. Kind of test: In vivo antitumor activity was measured on MX-1 human mammary carcinoma cells. TWI%=tumor weight inhibition. Optimal dose 27 mg/kg/day. The test is classed as functional.
The test system of test [15] is MX1. Kind of test: In vivo antitumor activity was measured on MX-1 human mammary carcinoma cells. TWI%=tumor weight inhibition. Optimal dose 60 mg/kg/day. The class given is functional.
For test [16], the system named is MX1. Kind of test: In vivo antitumor activity was measured on MX-1 human mammary carcinoma cells. TWI%=tumor weight inhibition. Optimal dose 18 mg/kg/day. The test is classed as functional.
Test [17] has as its system P388. Kind of test: In vivo antitumor activity was measured on systemic P388 murine leukemia cells. Maximum tested dose 18 mg/kg/day. The test is classed as functional, Mus musculus. The method, boiled down: as §1
Test [18] relates to MX1. Kind of test: In vivo antitumor activity was measured on MX-1 human mammary carcinoma cells. TWI%=tumor weight inhibition. Optimal dose 40 mg/kg/day. The test is classed as functional.
The subject of test [19] is MX1. Kind of test: In vivo antitumor activity was measured on MX-1 human mammary carcinoma cells. TWI%=tumor weight inhibition. Optimal dose 120 mg/kg/day. The class given is functional.
Test [20] relates to P388. Kind of test: In vivo antitumor activity was measured on systemic P388 murine leukemia cells. Optimal dose 7.5 mg/kg/day. The class given is functional, Mus musculus. The method, boiled down:
as §1

Test [21] deals with MX1. Kind of test: In vivo antitumor activity was measured on MX-1 human mammary carcinoma cells. TWI%=tumor weight inhibition. Optimal dose 13 mg/kg/day. The class given is functional.
For test [22], the system named is MX1. Kind of test: Antitumor activity was measured on MX-1 human mammary carcinoma cells. TWI%=tumor weight inhibition. Optimal dose at 40 mg/kg/day. The class given is functional.
The test system of test [23] is P388. Kind of test: In vivo antitumor activity was measured on systemic P388 murine leukemia cells. Optimal dose at 40 mg/kg/day. The test is classed as functional, Mus musculus. In a few lines: as §1
For test [24], the system named is P388. Kind of test: In vivo antitumor activity was measured on systemic P388 murine leukemia cells. Maximum tested dose 20 mg/kg/day. The test is classed as functional, Mus musculus. In a few lines: as §1

By IC50 is commonly meant the concentration needed to halve the response being measured. Read a low IC50 as greater potency. By T/C is commonly meant the ratio of treated to control. In turn, `CN(C)CCCn1nc2c3c(c(NCCN(C)C)ccc31)C(=O)c1ccncc1-2` came in with a TWI in the test on MX1 [1] of 55%. The IC50 amounted to 2 µg/mL (≈ 5.1 µM) in the test with LoVo/Dx (Homo sapiens) and 0.24 µg/mL (≈ 0.611 µM) in the test on LoVo [3]. Also, the T/C with P388 [2] is 270%. Moreover, the RI in the test on LoVo [4] was found to be 8.3.
Consider `CN(C)CCCNc1ccc2c3c(nn2CCN(C)C)-c2cnccc2C(=O)c13`, for which the IC50 with LoVo/Dx (Homo sapiens) was 2.13 µg/mL (≈ 5.43 µM); in the test on LoVo [3], 0.33 µg/mL (≈ 0.841 µM). The same molecule returned a T/C with P388 [5] of 138%. Further, the RI in the test on LoVo [4] was 6.4. In the test on MX1 [6], the TWI was determined as 141%.
In the test on MX1 [7], `CCN(CC)CCNc1ccc2c3c(nn2CCN(C)C)-c2cnccc2C(=O)c13` came in with a TWI of 35%. The IC50 was found to be 0.83 µg/mL (≈ 2.04 µM) in the test with LoVo/Dx (Homo sapiens) and 0.37 µg/mL (≈ 0.91 µM) in the test with LoVo [3]. Further, the T/C in the test on P388 [8] is given as 175%. Further, the RI with LoVo [4] is on record as 2.2.
As for `CNCCNc1ccc2c3c(nn2CCN(C)C)-c2cnccc2C(=O)c13`, the TWI in the test on MX1 [9] is 68%. For the same molecule, the values for the IC50 with LoVo/Dx (Homo sapiens) and in the test on LoVo [3] were 3.78 µg/mL (≈ 10.4 µM) and 0.03 µg/mL (≈ 0.0823 µM), respectively. The same molecule had a T/C with P388 [10] of 262%. In addition, in the test on LoVo [4], the RI is recorded as 126.
`CN(C)CCn1nc2c3c(c(NCCCN)ccc31)C(=O)c1ccncc1-2` returned a T/C in the test on P388 [11] of 125%. The TWI with MX1 [12] turned out to be 73%. Moreover, the results for the half-maximal inhibitory concentration (IC50) in the test on LoVo/Dx (Homo sapiens) and with LoVo [3] were 12.5 µg/mL (≈ 34.3 µM) and 1.65 µg/mL (≈ 4.53 µM), respectively. Further, the RI with LoVo [4] was found to be 7.6.
Molecule `NCCn1nc2c3c(c(NCCNCCO)ccc31)C(=O)c1ccncc1-2` yielded a T/C in the test on P388 [13] of 194%. Moreover, the values for the IC50 in the test on LoVo/Dx (Homo sapiens) and in the test on LoVo [3] were above 100 µg/mL and 1.63 µg/mL (≈ 4.45 µM), respectively. Moreover, in the test on LoVo [4], the RI was above 61. Also, the TWI with MX1 [14] was determined as 62%.
Turning to `CN(C)CCNCCNc1ccc2c3c(nn2CCN(C)C)-c2cnccc2C(=O)c13`, the results for the IC50 in the test with LoVo/Dx (Homo sapiens) and with LoVo [3] were above 100 µg/mL and 3.2 µg/mL (≈ 7.59 µM), respectively. Further, the T/C in the test with P388 [5] came out at 133%. In the test with MX1 [15], this molecule came in with a TWI of 25%. Besides, the RI with LoVo [4] is recorded as above 31.
Take `CN(C)CCn1nc2c3c(c(NCCN4CCNCC4)ccc31)C(=O)c1ccncc1-2`: in the test with MX1 [16], the TWI came to 14%. Besides, the IC50 in the test on LoVo/Dx (Homo sapiens) was above 100 µg/mL; in the test on LoVo [3] it was 4.83 µg/mL (≈ 11.5 µM). For the same molecule, the RI in the test on LoVo [4] is on record as 21. Moreover, the T/C with P388 [17] is on record as 113%.
In the case of `CN(C)CCn1nc2c3c(c(NCCO)ccc31)C(=O)c1ccncc1-2`, the IC50 was found to be 13.6 µg/mL (≈ 38.7 µM) in the test with LoVo/Dx (Homo sapiens) and 0.32 µg/mL (≈ 0.911 µM) in the test on LoVo [3]. In addition, the T/C with P388 [5] (in the assay text read “Maximum tested dose 12 mg/kg/day” for “Maximum tested dose 40 mg/kg/day”) is 167%. The TWI in the test with MX1 [18] is on record as 97%. Also, the RI with LoVo [4] is 42.5.
As to `CN(C)CCn1nc2c3c(c(NCCn4ccnc4)ccc31)C(=O)c1ccncc1-2`, the figures for the IC50 in the test with LoVo/Dx (Homo sapiens) and with LoVo [3] were above 100 µg/mL and 1.1 µg/mL (≈ 2.74 µM), respectively. Moreover, the T/C in the test with P388 [5] came to 150%. Besides, the RI in the test on LoVo [4] was above 91. Further, the TWI in the test on MX1 [19] was 70%.
Turning to `NCCNc1ccc2c3c(nn2CCN)-c2cnccc2C(=O)c13`, the figures for the IC50 in the test with LoVo/Dx (Homo sapiens) and in the test on LoVo [3] were 15.4 µg/mL (≈ 47.8 µM) and 0.86 µg/mL (≈ 2.67 µM), respectively. The molecule further showed a T/C in the test with P388 [20] of 194%. The TWI in the test on MX1 [21] is on record as 70%. The RI in the test with LoVo [4] is 18.
In the case of `O=C1c2ccncc2-c2nn(CCNCCO)c3ccc(NCCNCCO)c1c23`, the IC50 in the test with LoVo/Dx (Homo sapiens) is above 100 µg/mL; in the test with LoVo [3], 4.5 µg/mL (≈ 11 µM). This molecule showed a TWI in the test with MX1 [22] of 89%. Moreover, the RI in the test with LoVo [4] is listed as above 22. The T/C in the test with P388 [23] is reported as 165%.
For `CN(C)CCn1nc2c3c(c(NCCNS(C)(=O)=O)ccc31)C(=O)c1ccncc1-2`, the IC50 is above 100 µg/mL with LoVo/Dx (Homo sapiens) and 4.1 µg/mL (≈ 9.57 µM) in the test on LoVo [3]. This molecule also displayed a TWI in the test on MX1 [15] of 90%. The molecule also returned a T/C in the test on P388 [24] of 111%. In the test with LoVo [4], the RI is above 24.
